# Test results reported in ChEMBL document CHEMBL1255409, “In vitro activity of ceftaroline against 623 diverse strains of anaerobic bacteria” (2010).
# Key:
# Bacteroides caccae = experiment: Antimicrobial activity against Bacteroides caccae under anaerobic conditions after 44 hrs by CLSI-M11-47 protocol based agar dilution method; type: functional
# Method in brief: (§1)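 Reference agar dilution per CLSI M11-A7 with plates made on test day. Clinical isolates were stored at −70°C in 20% skim milk, subcultured twice, and 48-h cell paste was suspended in brucella broth to 0.5 McFarland. About 10^5 CFU/spot was applied with a Steers replicator. Plates were incubated 44 h at 37°C anaerobically. MIC was the lowest concentration giving complete inhibition or marked growth reduction versus the drug-free control.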
# [1] = test system: Parabacteroides distasonis; experiment: Antimicrobial activity against Bacteroides distasonis under anaerobic conditions after 44 hrs by CLSI-M11-47 protocol based agar dilution method; type: functional; method in brief: as §1
# Prevotella buccae = experiment: Antimicrobial activity against Prevotella buccae under anaerobic conditions after 44 hrs by CLSI-M11-47 protocol based agar dilution method; type: functional; conditions: Segatella buccae
# Method in brief: (§2)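 Clinical isolates were stored at −70°C in 20% skim milk and identified phenotypically or by partial 16S rRNA sequencing. Each strain was subcultured twice from frozen stock. Cell paste from 48-h cultures was suspended in brucella broth to a 0.5 McFarland standard. About 10^5 CFU per spot were applied by Steers replicator to agar dilution plates prepared on the day of testing. Plates were incubated 44 h at 37°C in an anaerobic chamber. MIC was taken as the lowest concentration giving complete inhibition or marked reduction of growth versus the drug-free control.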
# Prevotella intermedia = experiment: Antimicrobial activity against Prevotella intermedia under anaerobic conditions after 44 hrs by CLSI-M11-47 protocol based agar dilution method; type: functional; method in brief: as §2
# Hoylesella loescheii = experiment: Antimicrobial activity against Prevotella loescheii under anaerobic conditions after 44 hrs by CLSI-M11-47 protocol based agar dilution method; type: functional; method in brief: as §2
# Prevotella oris = experiment: Antimicrobial activity against Prevotella oris under anaerobic conditions after 44 hrs by CLSI-M11-47 protocol based agar dilution method; type: functional; conditions: Segatella oris; method in brief: as §2
# Veillonella = experiment: Antimicrobial activity against Veillonella spp. under anaerobic conditions after 44 hrs by CLSI-M11-47 protocol based agar dilution method; type: functional; method in brief: as §2
# Parvimonas micra = experiment: Antimicrobial activity against Parvimonas micra under anaerobic conditions after 44 hrs by CLSI-M11-47 protocol based agar dilution method; type: functional; method in brief: as §2
# [2] = test system: Anaerococcus lactolyticus; experiment: Antimicrobial activity against Anaerococcus lactolyticus under anaerobic conditions after 44 hrs by CLSI-M11-47 protocol based agar dilution method; type: functional; method in brief: as §1
# Anaerococcus murdochii = experiment: Antimicrobial activity against Anaerococcus murdochii under anaerobic conditions after 44 hrs by CLSI-M11-47 protocol based agar dilution method; type: functional; method in brief: as §1
# Anaerococcus octavius = experiment: Antimicrobial activity against Anaerococcus octavius under anaerobic conditions after 44 hrs by CLSI-M11-47 protocol based agar dilution method; type: functional; method in brief: as §1
# Anaerococcus vaginalis = experiment: Antimicrobial activity against Anaerococcus vaginalis under anaerobic conditions after 44 hrs by CLSI-M11-47 protocol based agar dilution method; type: functional; method in brief: as §1
# Anaerococcus = experiment: Antimicrobial activity against Anaerococcus sp. under anaerobic conditions after 44 hrs by CLSI-M11-47 protocol based agar dilution method; type: functional; method in brief: as §1
# Peptoniphilus harei = experiment: Antimicrobial activity against Peptoniphilus harei under anaerobic conditions after 44 hrs by CLSI-M11-47 protocol based agar dilution method; type: functional; method in brief: as §2
# Peptoniphilus lacrimalis = experiment: Antimicrobial activity against Peptoniphilus lacrimalis under anaerobic conditions after 44 hrs by CLSI-M11-47 protocol based agar dilution method; type: functional; method in brief: as §2
# Schaalia meyeri = experiment: Antimicrobial activity against Actinomyces meyeri under anaerobic conditions after 44 hrs by CLSI-M11-47 protocol based agar dilution method; type: functional; method in brief: as §1
# [3] = test system: Actinomyces neuii subsp. anitratus; experiment: Antimicrobial activity against Actinomyces neuii subsp. anitratus under anaerobic conditions after 44 hrs by CLSI-M11-47 protocol based agar dilution method; type: functional, Winkia neuii subsp. anitrata; conditions: Winkia neuii; method in brief: as §1
# Schaalia odontolytica = experiment: Antimicrobial activity against Actinomyces odontolyticus under anaerobic conditions after 44 hrs by CLSI-M11-47 protocol based agar dilution method; type: functional; method in brief: as §1
# Actinomyces turicensis = experiment: Antimicrobial activity against Actinomyces turicensis under anaerobic conditions after 44 hrs by CLSI-M11-47 protocol based agar dilution method; type: functional; conditions: Schaalia turicensis; method in brief: as §1
# Cutibacterium acnes = experiment: Antimicrobial activity against Propionibacterium acnes under anaerobic conditions after 44 hrs by CLSI-M11-47 protocol based agar dilution method; type: functional; method in brief: as §2
# Propionibacterium avidum = experiment: Antimicrobial activity against Propionibacterium avidum under anaerobic conditions after 44 hrs by CLSI-M11-47 protocol based agar dilution method; type: functional; conditions: Cutibacterium avidum; method in brief: as §2
# Eubacterium saburreum = experiment: Antimicrobial activity against Eubacterium saburreum under anaerobic conditions after 44 hrs by CLSI-M11-47 protocol based agar dilution method; type: functional; conditions: Lachnoanaerobaculum saburreum; method in brief: as §1
# Mogibacterium timidum = experiment: Antimicrobial activity against Mogibacterium timidum under anaerobic conditions after 44 hrs by CLSI-M11-47 protocol based agar dilution method; type: functional; method in brief: as §2
# [Clostridium] innocuum = Antimicrobial activity against Clostridium […] under anaerobic conditions after 44 hrs by CLSI-M11-47 protocol based agar dilution method; type: functional; method in brief: as §1
# Clostridium aldenense = experiment: Antimicrobial activity against Clostridium aldenense under anaerobic conditions after 44 hrs by CLSI-M11-47 protocol based agar dilution method; type: functional; conditions: Enterocloster aldenensis; method in brief: as §1
# Clostridium bolteae = experiment: Antimicrobial activity against Clostridium bolteae under anaerobic conditions after 44 hrs by CLSI-M11-47 protocol based agar dilution method; type: functional; conditions: Enterocloster bolteae; method in brief: as §1
# Clostridium hathewayi = experiment: Antimicrobial activity against Clostridium hathewayi under anaerobic conditions after 44 hrs by CLSI-M11-47 protocol based agar dilution method; type: functional; conditions: Hungatella hathewayi; method in brief: as §1
# Clostridium baratii = experiment: Antimicrobial activity against Clostridium baratii under anaerobic conditions after 44 hrs by CLSI-M11-47 protocol based agar dilution method; type: functional
# Clostridium butyricum = experiment: Antimicrobial activity against Clostridium butyricum under anaerobic conditions after 44 hrs by CLSI-M11-47 protocol based agar dilution method; type: functional
# Clostridium glycolicum = experiment: Antimicrobial activity against Clostridium glycolicum under anaerobic conditions after 44 hrs by CLSI-M11-47 protocol based agar dilution method; type: functional; conditions: Terrisporobacter glycolicus; method in brief: as §1
# Clostridium hylemonae = experiment: Antimicrobial activity against Clostridium hylemonae under anaerobic conditions after 44 hrs by CLSI-M11-47 protocol based agar dilution method; type: functional; method in brief: as §1
# Lacrimispora sphenoides = experiment: Antimicrobial activity against Clostridium sphenoides under anaerobic conditions after 44 hrs by CLSI-M11-47 protocol based agar dilution method; type: functional; method in brief: as §1
smiles,measurement,setting,value
Cc1ncc([N+](=O)[O-])n1CCO [METRONIDAZOLE],MIC50,Bacteroides caccae,1 µg/mL
same,MIC90,Bacteroides caccae,2 µg/mL
same,MIC50,[1],1 µg/mL
same,MIC90,[1],2 µg/mL
same,MIC50,Prevotella buccae,0.5 µg/mL
same,MIC90,Prevotella buccae,1 µg/mL
same,MIC50,Prevotella intermedia,0.25 µg/mL
same,MIC90,Prevotella intermedia,1 µg/mL
same,MIC50,Hoylesella loescheii,0.5 µg/mL
same,MIC90,Hoylesella loescheii,2 µg/mL
same,MIC50,Prevotella oris,0.5 µg/mL
same,MIC90,Prevotella oris,2 µg/mL
same,MIC50,Veillonella,2 µg/mL
same,MIC90,Veillonella,8 µg/mL
same,MIC50,Parvimonas micra,0.25 µg/mL
same,MIC90,Parvimonas micra,0.25 µg/mL
same,MIC50,[2],1 µg/mL
same,MIC90,[2],4 µg/mL
same,MIC50,Anaerococcus murdochii,1 µg/mL
same,MIC90,Anaerococcus murdochii,4 µg/mL
same,MIC50,Anaerococcus octavius,1 µg/mL
same,MIC90,Anaerococcus octavius,4 µg/mL
same,MIC50,Anaerococcus vaginalis,1 µg/mL
same,MIC90,Anaerococcus vaginalis,4 µg/mL
same,MIC50,Anaerococcus,1 µg/mL
same,MIC90,Anaerococcus,4 µg/mL
same,MIC50,Peptoniphilus harei,1 µg/mL
same,MIC90,Peptoniphilus harei,4 µg/mL
same,MIC50,Peptoniphilus lacrimalis,1 µg/mL
same,MIC90,Peptoniphilus lacrimalis,4 µg/mL
same,MIC50,Schaalia meyeri,> 32 µg/mL
same,MIC90,Schaalia meyeri,> 32 µg/mL
same,MIC50,[3],> 32 µg/mL
same,MIC90,[3],> 32 µg/mL
same,MIC50,Schaalia odontolytica,> 32 µg/mL
same,MIC90,Schaalia odontolytica,> 32 µg/mL
same,MIC50,Actinomyces turicensis,> 32 µg/mL
same,MIC90,Actinomyces turicensis,> 32 µg/mL
same,MIC50,Cutibacterium acnes,> 32 µg/mL
same,MIC90,Cutibacterium acnes,> 32 µg/mL
same,MIC50,Propionibacterium avidum,> 32 µg/mL
same,MIC90,Propionibacterium avidum,> 31 µg/mL
same,MIC50,Eubacterium saburreum,0.5 µg/mL
same,MIC90,Eubacterium saburreum,1 µg/mL
same,MIC50,Mogibacterium timidum,0.5 µg/mL
same,MIC90,Mogibacterium timidum,1 µg/mL
same,MIC50,[Clostridium] innocuum,1 µg/mL
same,MIC90,[Clostridium] innocuum,4 µg/mL
same,MIC50,Clostridium aldenense,0.06 µg/mL
same,MIC90,Clostridium aldenense,0.25 µg/mL
same,MIC50,Clostridium bolteae,0.06 µg/mL
same,MIC90,Clostridium bolteae,0.25 µg/mL
same,MIC50,Clostridium hathewayi,0.06 µg/mL
same,MIC90,Clostridium hathewayi,0.25 µg/mL
same,MIC50,Clostridium baratii,0.5 µg/mL
same,MIC90,Clostridium baratii,4 µg/mL
same,MIC50,Clostridium butyricum,0.5 µg/mL
same,MIC90,Clostridium butyricum,4 µg/mL
same,MIC50,Clostridium glycolicum,0.5 µg/mL
same,MIC90,Clostridium glycolicum,4 µg/mL
same,MIC50,Clostridium hylemonae,0.5 µg/mL
same,MIC90,Clostridium hylemonae,4 µg/mL
same,MIC50,Lacrimispora sphenoides,0.5 µg/mL
same,MIC90,Lacrimispora sphenoides,4 µg/mL
CCO/N=C(\C(=O)N[C@@H]1C(=O)N2C(C(=O)[O-])=C(Sc3nc(-c4cc[n+](C)cc4)cs3)CS[C@H]12)c1nsc(NP(=O)(O)O)n1 [CEFTAROLINE FOSAMIL],MIC50,Bacteroides caccae,64 µg/mL
same,MIC90,Bacteroides caccae,> 64 µg/mL
same,MIC50,[1],64 µg/mL
same,MIC90,[1],> 64 µg/mL
same,MIC50,Prevotella buccae,0.5 µg/mL
same,MIC90,Prevotella buccae,64 µg/mL
same,MIC50,Prevotella intermedia,1 µg/mL
same,MIC90,Prevotella intermedia,16 µg/mL
same,MIC50,Hoylesella loescheii,2 µg/mL
same,MIC90,Hoylesella loescheii,32 µg/mL
same,MIC50,Prevotella oris,2 µg/mL
same,MIC90,Prevotella oris,32 µg/mL
same,MIC50,Veillonella,0.125 µg/mL
same,MIC90,Veillonella,0.5 µg/mL
same,MIC50,Parvimonas micra,0.06 µg/mL
same,MIC90,Parvimonas micra,0.25 µg/mL
same,MIC50,[2],0.06 µg/mL
same,MIC90,[2],1 µg/mL
same,MIC50,Anaerococcus murdochii,0.06 µg/mL
same,MIC90,Anaerococcus murdochii,1 µg/mL
same,MIC50,Anaerococcus octavius,0.06 µg/mL
same,MIC90,Anaerococcus octavius,1 µg/mL
same,MIC50,Anaerococcus vaginalis,0.06 µg/mL
same,MIC90,Anaerococcus vaginalis,1 µg/mL
same,MIC50,Anaerococcus,0.06 µg/mL
same,MIC90,Anaerococcus,1 µg/mL
same,MIC50,Peptoniphilus harei,0.06 µg/mL
same,MIC90,Peptoniphilus harei,1 µg/mL
same,MIC50,Peptoniphilus lacrimalis,0.06 µg/mL
same,MIC90,Peptoniphilus lacrimalis,1 µg/mL
same,MIC50,Schaalia meyeri,0.015 µg/mL
same,MIC90,Schaalia meyeri,0.25 µg/mL
same,MIC50,[3],0.015 µg/mL
same,MIC90,[3],0.25 µg/mL
same,MIC50,Schaalia odontolytica,0.015 µg/mL
same,MIC90,Schaalia odontolytica,0.25 µg/mL
same,MIC50,Actinomyces turicensis,0.015 µg/mL
same,MIC90,Actinomyces turicensis,0.25 µg/mL
same,MIC50,Cutibacterium acnes,≤ 0.008 µg/mL
same,MIC90,Cutibacterium acnes,0.06 µg/mL
same,MIC50,Propionibacterium avidum,0.25 µg/mL
same,MIC90,Propionibacterium avidum,0.25 µg/mL
same,MIC50,Eubacterium saburreum,0.125 µg/mL
same,MIC90,Eubacterium saburreum,0.25 µg/mL
same,MIC50,Mogibacterium timidum,0.125 µg/mL
same,MIC90,Mogibacterium timidum,0.25 µg/mL
same,MIC50,[Clostridium] innocuum,1 µg/mL
same,MIC90,[Clostridium] innocuum,2 µg/mL
same,MIC50,Clostridium aldenense,1 µg/mL
same,MIC90,Clostridium aldenense,2 µg/mL
same,MIC50,Clostridium bolteae,1 µg/mL
same,MIC90,Clostridium bolteae,2 µg/mL
same,MIC50,Clostridium hathewayi,1 µg/mL
same,MIC90,Clostridium hathewayi,2 µg/mL
same,MIC50,Clostridium baratii,0.5 µg/mL
same,MIC90,Clostridium baratii,16 µg/mL
same,MIC50,Clostridium butyricum,0.5 µg/mL
same,MIC90,Clostridium butyricum,16 µg/mL
same,MIC50,Clostridium glycolicum,0.5 µg/mL
same,MIC90,Clostridium glycolicum,16 µg/mL
same,MIC50,Clostridium hylemonae,0.5 µg/mL
same,MIC90,Clostridium hylemonae,16 µg/mL
same,MIC50,Lacrimispora sphenoides,0.5 µg/mL
same,MIC90,Lacrimispora sphenoides,16 µg/mL
